Active and inactive are the calls of the source. The calls are words filed in the database; no cut-off is given here.
Legend:
[1] = target: T1, Prostaglandin D2 receptor 2 (Mus musculus, UniProt Q9Z2J6); experiment: Inhibition of mouse CRTH2 receptor
T1 sequence (Q9Z2J6 whole entry): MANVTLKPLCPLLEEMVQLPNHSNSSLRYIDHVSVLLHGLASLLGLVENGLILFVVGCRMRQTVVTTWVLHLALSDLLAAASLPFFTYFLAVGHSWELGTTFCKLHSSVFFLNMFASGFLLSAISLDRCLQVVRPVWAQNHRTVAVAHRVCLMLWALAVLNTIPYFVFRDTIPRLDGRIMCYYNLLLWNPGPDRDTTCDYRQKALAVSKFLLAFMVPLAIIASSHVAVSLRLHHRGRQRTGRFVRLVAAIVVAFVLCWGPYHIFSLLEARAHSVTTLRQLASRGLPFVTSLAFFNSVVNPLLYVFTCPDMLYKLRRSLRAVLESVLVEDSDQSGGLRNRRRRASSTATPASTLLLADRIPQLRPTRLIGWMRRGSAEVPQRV

Cavia porcellus = experiment: Antiallergic activity in ovalbumin-induced allergic lung inflammation Hartley guinea pig model assessed as eosinophil level in bronchoalveolar lavage fluid at 20 mg/kg, po administered 1 hr before and 6 hrs after ovalbumin challenge after 24 hrs; format: functional, organism-based; parameters: dose 20 mg/kg
In short: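 Female Hartley guinea pigs (375–425 g) sensitized ip on days 1 and 5 with 100 μg OVA plus 100 mg aluminum hydroxide in PBS, then challenged on day 15 with aerosolized 0.01% OVA for 60 min. Dosed orally 1 h before and 6 h after challenge; vehicle was Tween 80 in cherry syrup. On day 16, lungs lavaged with 2 × 10 mL PBS. Total cells counted by hemocytometer; differentials from stained cytospins. Unpaired t test.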

Ovis aries = experiment: Inhibition of allergen-induced mucociliary clearance in sheep assessed as tracheal mucus velocity at 3 mg/kg, iv measured at 8 hrs (reference value: 47%); format: functional; details: Trachea
In short: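 Five sheep received 3 mg/kg iv around allergen challenge. Tracheal mucus velocity measured at 4 h and 8 h and expressed as % of baseline.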

IC50 [1]: 4 nM
Structure (SMILES): Cc1c(-c2cn(C(C)C)c(=O)c3ccccc23)c2cc(F)ccc2n1CC(=O)O
inhibition (Cavia porcellus): Active | inhibition in vivo at 3 mg/kg (Ovis aries): 98%

Source: ChEMBL document CHEMBL3232705, “Discovery of isoquinolinone indole acetic acids as antagonists of chemoattractant receptor homologous molecule expressed on Th2 cells (CRTH2) for the treatment of allergic inflammatory diseases” (J Med Chem, 2014)
